Experimental data as given in ChEMBL document CHEMBL4680254, “Design, synthesis and discovery of 2(1H)-quinolone derivatives for the treatment of pulmonary fibrosis through inhibition of TGF-β/smad dependent and independent pathway” (Eur J Med Chem, 2020).

Tests used:
NRK-49F = test: Inhibition of TGF-beta-induced collagen accumulation in rat NRK-49F cells at 10 uM incubated for 2 days by PSR staining based microscopic analysis relative to control; assay type: functional; details: 48 h, time 2 day
Method in brief: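 NRK-49F cells were grown 3 days in DMEM with 5% FBS, then 2 days in DMEM with 1% ITS. Next came 2 days with TGF-β 5 ng/ml plus or minus compound 10 µM. Cells were fixed in 4% paraformaldehyde and stained 4 h with 0.1% Picrosirius Red, then rinsed with acetic acid. Dye was eluted with 0.1 M NaOH and OD read at 540 nm. Inhibition = […] ×100%, in triplicate.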

[1] = Cytotoxicity against rat NRK-49F cells assessed as cell survival rate at 10 uM incubated for 72 hrs by MTT assay; assay type: cell-based; details: read-out: Activity
Method in brief: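 NRK-49F cells were seeded at 0.5×10^5 cells/ml, cultured overnight, then exposed to compound 10 µM for 72 h. MTT was added and incubated 4 h, formazan dissolved in DMSO and absorbance read. Survival = (treated − zero)/(blank − zero) A ×100%, done in triplicate.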

Compound | inhibition at 10 µM (NRK-49F) [%] | viability at 72 h, 10 µM [1] [%]
CN1CCN(CC(=O)Nc2ccc(Sc3cc(=O)[nH]c4ccccc34)cc2)CC1 | 40 | 86.7
CCN1CCN(CC(=O)Nc2ccc(Oc3cc(=O)[nH]c4ccccc34)c(F)c2)CC1 | 49.1 | 89.6
O=C(CN1CCOCC1)Nc1ccc(Oc2cc(=O)[nH]c3ccccc23)cc1 | 59.3 | 95.7
CCN(CC)CC(=O)Nc1ccc(Sc2cc(=O)[nH]c3ccccc23)cc1 | 58.6 | 85.5
CC(C)(C)OC(=O)N1CCN(CC(=O)Nc2ccc(Sc3cc(=O)[nH]c4ccccc34)cc2)CC1 | 72.4 | 71.2
CN(C)C1CCN(CC(=O)Nc2ccc(Sc3cc(=O)[nH]c4ccccc34)cc2)CC1 | 51.1 | 80.3
CCN(CC)CC(=O)Nc1ccc(Oc2cc(=O)[nH]c3ccccc23)c(F)c1 | 58.8 | 106
CC(C)(C)OC(=O)N1CCN(CC(=O)Nc2ccc(Oc3ccc4[nH]c(=O)ccc4c3)c(F)c2)CC1 | 57.4 | 85.6
O=C(CNC1CCOCC1)Nc1ccc(Oc2cc(=O)[nH]c3ccccc23)c(F)c1 | 53.9 | 90.8
CC(=O)N1CCN(CC(=O)Nc2ccc(Nc3cc(=O)[nH]c4ccccc34)cc2)CC1 | 39 | 72.5
O=C(CNC1CCOCC1)Nc1ccc(Sc2cc(=O)[nH]c3ccccc23)cc1 | 53 | 83.9
O=C(CN1CCCCC1)Nc1ccc(Nc2cc(=O)[nH]c3ccccc23)cc1 | 24.4 | 75.4
CCN1CCN(CC(=O)Nc2ccc(Sc3cc(=O)[nH]c4ccccc34)cc2)CC1 | 56.6 | 78
O=C(CN1CCN(C(=O)C2CC2)CC1)Nc1ccc(Oc2ccc3ccc(=O)[nH]c3c2)c(F)c1 | 56.6 | 98.2
O=C(CNC1CCOCC1)Nc1ccc(Nc2cc(=O)[nH]c3ccccc23)cc1 | 50 | 83.5
O=C(CN1CCN(C(=O)C2CC2)CC1)Nc1ccc(Oc2cc(=O)[nH]c3ccccc23)cc1 | 78.3 | 92.2
CCNCC(=O)Nc1ccc(Sc2cc(=O)[nH]c3ccccc23)cc1 | 51.1 | 87.7
O=C(CN1CCN(C(=O)C2CC2)CC1)Nc1ccc(Oc2ccc3[nH]c(=O)ccc3c2)c(F)c1 | 34.6 | 95.2
O=C(CN1CCCC1)Nc1ccc(Oc2cc(=O)[nH]c3ccccc23)cc1 | 68 | 82.2
CCNCC(=O)Nc1ccc(Nc2cc(=O)[nH]c3ccccc23)cc1 | 28.7 | 83.7
O=C(CN1CCOCC1)Nc1ccc(Nc2cc(=O)[nH]c3ccccc23)cc1 | 40.9 | 81.9
CN(C)C1CCN(CC(=O)Nc2ccc(Oc3cc(=O)[nH]c4ccccc34)c(F)c2)CC1 | 60.7 | 98.6
O=C(CN1CCCC1)Nc1ccc(Oc2cc(=O)[nH]c3ccccc23)c(F)c1 | 49.5 | 96.4
O=C(CN1CCCCC1)Nc1ccc(Sc2cc(=O)[nH]c3ccccc23)cc1 | 28.4 | 93.5
CC1CCN(CC(=O)Nc2ccc(Oc3cc(=O)[nH]c4ccccc34)c(F)c2)CC1 | 45.9 | 105
CC1CCN(CC(=O)Nc2ccc(Sc3cc(=O)[nH]c4ccccc34)cc2)CC1 | 28.6 | 116

Compound | inhibition at 10 µM (NRK-49F) [%] | viability at 72 h, 10 µM [1] [%]
CN1CCN(CC(=O)Nc2ccc(Oc3cc(=O)[nH]c4ccccc34)c(F)c2)CC1 | 73.9 | 99
CN(C)C1CCN(CC(=O)Nc2ccc(Nc3cc(=O)[nH]c4ccccc34)cc2)CC1 | 50.2 | 83.5
O=C(CN1CCOCC1)Nc1ccc(Oc2cc(=O)[nH]c3ccccc23)c(F)c1 | 47.3 | 90.8
CC(C)(C)OC(=O)N1CCN(CC(=O)Nc2ccc(Nc3cc(=O)[nH]c4ccccc34)cc2)CC1 | 73.3 | 67.5
CCNCC(=O)Nc1ccc(Oc2cc(=O)[nH]c3ccccc23)cc1 | 25.4 | 89.2
CC(C)(C)OC(=O)N1CCN(CC(=O)Nc2ccc(Oc3cc(=O)[nH]c4ccccc34)cc2)CC1 | 76.2 | 75.6
CCN(CC)CC(=O)Nc1ccc(Nc2cc(=O)[nH]c3ccccc23)cc1 | 44.2 | 82.6
CC1CCN(CC(=O)Nc2ccc(Nc3cc(=O)[nH]c4ccccc34)cc2)CC1 | 20.1 | 82.5
CN1CCN(CC(=O)Nc2ccc(Oc3cc(=O)[nH]c4ccccc34)cc2)CC1 | 43.7 | 80.2
O=C(CN1CCCCC1)Nc1ccc(Oc2cc(=O)[nH]c3ccccc23)c(F)c1 | 38.3 | 87.2
O=C(CNC1CCOCC1)Nc1ccc(Oc2cc(=O)[nH]c3ccccc23)cc1 | 46 | 96
O=C(CN1CCCC1)Nc1ccc(Nc2cc(=O)[nH]c3ccccc23)cc1 | 59.9 | 72.5
O=C(CN1CCOCC1)Nc1ccc(Sc2cc(=O)[nH]c3ccccc23)cc1 | 53.4 | 77.4
CC(C)(C)N1CCN(CC(=O)Nc2ccc(Oc3ccc4ccc(=O)[nH]c4c3)c(F)c2)CC1 | 67.7 | 89.8
O=C(CN1CCNCC1)Nc1ccc(Oc2cc(=O)[nH]c3ccccc23)c(F)c1 | 60.3 | 93.3
CC(C)(C)N1CCN(CC(=O)Nc2ccc(Oc3ccc4[nH]c(=O)ccc4c3)c(F)c2)CC1 | 61.5 | 83.3
CC1CCN(CC(=O)Nc2ccc(Oc3cc(=O)[nH]c4ccccc34)cc2)CC1 | 31.5 | 79.9
CCNCC(=O)Nc1ccc(Oc2cc(=O)[nH]c3ccccc23)c(F)c1 | 50.6 | 99.3
CC(=O)N1CCN(CC(=O)Nc2ccc(Oc3cc(=O)[nH]c4ccccc34)c(F)c2)CC1 | 42.7 | 108
CC(=O)N1CCN(CC(=O)Nc2ccc(Sc3cc(=O)[nH]c4ccccc34)cc2)CC1 | 39.4 | 101
CC(C)(C)OC(=O)N1CCN(CC(=O)Nc2ccc(Oc3ccc4ccc(=O)[nH]c4c3)c(F)c2)CC1 | 76.4 | 89.7
CCN1CCN(CC(=O)Nc2ccc(Oc3cc(=O)[nH]c4ccccc34)cc2)CC1 | 41.7 | 91.7
CC(=O)N1CCN(CC(=O)Nc2ccc(Oc3cc(=O)[nH]c4ccccc34)cc2)CC1 | 50 | 96.3
CC(C)(C)N1CCN(CC(=O)Nc2ccc(Oc3cc(=O)[nH]c4ccccc34)cc2)CC1 | 73.2 | 92.7
CN1CCN(CC(=O)Nc2ccc(Nc3cc(=O)[nH]c4ccccc34)cc2)CC1 | 38.9 | 78
CCN1CCN(CC(=O)Nc2ccc(Nc3cc(=O)[nH]c4ccccc34)cc2)CC1 | 46 | 64.8
